# Results gathered from unrelated publications.
# Compare with care: the assays were run in different laboratories.
Compound,cell line,read-out,technique,tested at,time,endpoint,value
O=C(Nc1ccccc1)Nc1ccc(Oc2nnc(-c3ccc(Cl)cc3)c3ccccc23)cc1,HepG2,cell growth or viability,MTT,0.312 µM,,cell death,93%
CC(C)(C)c1cnc(CSc2cnc(NC(=O)C3CCN(CCCCSc4cccc5c4C(=O)N(C4CCC(=O)NC4=O)C5=O)CC3)s2)o1 (stereo not shown),HH,cell growth or viability,CCK-8,0.15 µM,,viability,36.9%
O=C(Nc1ccccc1)Nc1cccc(Br)c1,LAD2,degranulation,,,,IC50,22.1 µM
CC(C)(C)c1cnc(CSc2cnc(NC(=O)C3CCN(CCCCCCCCSc4cccc5c4CN(C4CCC(=O)NC4=O)C5=O)CC3)s2)o1 (stereo not shown),HH,cell growth or viability,CCK-8,50 nM,,viability,90.8%
COC(=O)/C=C/c1nn(CC2CCCC2)c2ncnc(N)c12,OE33,cell growth or viability,resazurin,,5 days,EC50,> 30 µM
CC(C)(C)c1cnc(CSc2cnc(NC(=O)C3CCN(C(=O)CCCSc4cccc5c4C(=O)N(C4CCC(=O)NC4=O)C5=O)CC3)s2)o1 (stereo not shown),HH,cell growth or viability,CCK-8,0.2 µM,,viability,96.7%
CCOC(=O)c1nn(-c2cccc(Cl)c2)/c(=N/N=C(\C)c2ccc(NC(=O)c3ccc(Cl)cc3)cc2)s1,HepG2,cell growth or viability,MTT,1.25 µM,,viability,2.59%
CC(C)(C)c1cnc(CSc2cnc(NC(=O)C3CCN(CCCCCCCCSc4cccc5c4C(=O)N(C4CCC(=O)NC4=O)C5=O)CC3)s2)o1 (stereo not shown),HH,cell growth or viability,CCK-8,10 nM,,viability,98.2%
O=C(Nc1ccc(Oc2nnc(-c3ccc(Cl)cc3)c3ccccc23)cc1)c1cccc([N+](=O)[O-])c1,HepG2,cell growth or viability,MTT,5 µM,,cell death,94.8%
CNc1ncc2c(/C=C/C(=O)N3CCC(N(C)C)CC3)nn(CC3CCCC3)c2n1,OE33,cell growth or viability,resazurin,,5 days,EC50,15 µM
C=CC(=O)NC1CCN(c2ncc3ncnc(Nc4ccc(Oc5ccc6c(c5)ncn6C)c(C)c4)c3n2)CC1,SBC-5,cell growth or viability,,,,EC50,0.325 µM
CNc1ncc2c(/C=C/C(=O)N3CCCC3)nn(CC3CCCC3)c2n1,OE33,cell growth or viability,resazurin,,5 days,EC50,> 30 µM
CC(=NNC(=O)c1cccnc1)c1ccc(Nc2nnc(-c3ccc(Cl)cc3)c3ccccc23)cc1,HepG2,cell growth or viability,MTT,0.312 µM,,cell death,6.41%
CNc1ncc2c(/C=C/C(=O)N3CCC(C)CC3)nn(CC3CCCC3)c2n1,OE33,cell growth or viability,resazurin,,5 days,EC50,> 30 µM
CC(=O)Nc1ccc(Oc2nnc(-c3ccc(Cl)cc3)c3ccccc23)cc1,HepG2,cell growth or viability,MTT,2.5 µM,24 h,viability,6.5%
CNc1ncc2c(/C=C/C(=O)N3CCCC(N(C)C)C3)nn(CC3CCCC3)c2n1 (stereo not shown),OE33,cell growth or viability,resazurin,,5 days,EC50,17.7 µM
S=C(Nc1ccccc1)Nc1ccc(Oc2nnc(-c3ccc(Cl)cc3)c3ccccc23)cc1,HepG2,cell growth or viability,MTT,10 µM,,cell death,97.2%
Nc1ncnc2c1c(/C=C/C(=O)N1CCC(c3ccccc3)CC1)nn2CC1CCCC1,OE33,cell growth or viability,resazurin,,5 days,EC50,> 30 µM
CC(=NNC(=O)c1ccccc1O)c1ccc(Nc2nnc(-c3ccc(Cl)cc3)c3ccccc23)cc1,HepG2,cell growth or viability,MTT,5 µM,,cell death,84.2%
Cc1sc2c(c1C)C(c1ccc(Cl)cc1)=N[C@@H](CC(=O)NCCCCCCCCNC(=O)COc1cccc3c1C(=O)N(C1CCC(=O)NC1=O)C3=O)c1nnc(C)n1-2 (stereo partly shown),Ramos,cell growth or viability,ATP luminescence,,72 h,IC50,0.012 µM
CC(C)(C)c1cnc(CSc2cnc(NC(=O)C3CCN(C(=O)COCCOCCSc4cccc5c4C(=O)N(C4CCC(=O)NC4=O)C5=O)CC3)s2)o1 (stereo not shown),HH,cell growth or viability,CCK-8,1 µM,,viability,7.67%
CC(=NNC(=O)c1ccccc1)c1ccc(Nc2nnc(-c3ccc(Cl)cc3)c3ccccc23)cc1,HepG2,cell growth or viability,MTT,2.5 µM,,cell death,95.8%
